ChEMBL document CHEMBL4411293, “Development of alkyl glycerone phosphate synthase inhibitors: Structure-activity relationship and effects on ether lipids and epithelial-mesenchymal transition in cancer cells” (Eur J Med Chem, 2019)
Activity calls are given as the source filed them. The rule behind the calls is not given here.

Tests used:
[1] = target: Alkyldihydroxyacetonephosphate synthase, peroxisomal (Homo sapiens) (UniProt O00116); assay: Binding affinity to AGPS (unknown origin) assessed as change in melting temperature at 180 uM by ThermoFAD assay
Sequence of Alkyldihydroxyacetonephosphate synthase, peroxisomal (Homo sapiens) (O00116 whole entry): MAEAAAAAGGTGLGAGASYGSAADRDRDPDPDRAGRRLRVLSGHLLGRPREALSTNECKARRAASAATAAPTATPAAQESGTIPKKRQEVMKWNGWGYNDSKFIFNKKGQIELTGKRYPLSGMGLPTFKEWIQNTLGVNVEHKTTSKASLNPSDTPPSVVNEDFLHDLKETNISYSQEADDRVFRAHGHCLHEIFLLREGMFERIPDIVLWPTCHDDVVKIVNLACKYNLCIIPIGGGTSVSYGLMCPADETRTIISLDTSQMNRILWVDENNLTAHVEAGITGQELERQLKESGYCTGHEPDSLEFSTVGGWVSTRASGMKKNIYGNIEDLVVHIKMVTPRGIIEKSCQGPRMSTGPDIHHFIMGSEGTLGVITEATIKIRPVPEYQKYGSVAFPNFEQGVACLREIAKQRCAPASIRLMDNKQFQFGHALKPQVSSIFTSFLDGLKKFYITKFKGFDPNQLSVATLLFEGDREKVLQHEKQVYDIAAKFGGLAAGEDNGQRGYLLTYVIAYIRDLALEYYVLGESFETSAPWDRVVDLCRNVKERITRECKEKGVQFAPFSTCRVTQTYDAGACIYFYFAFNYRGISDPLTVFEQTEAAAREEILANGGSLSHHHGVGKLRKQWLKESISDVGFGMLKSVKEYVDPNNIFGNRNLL
Procedure, shortened: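 ThermoFAD: 5 µM Cavia porcellus AGPS with 180 µM compound in 50 mM HEPES pH 7.5, 50 mM NaCl, 5% glycerol; heated 25–70 °C, FAD fluorescence read every 0.2 °C (excitation 485 nm) to give unfolding temperature shift; triplicate, SD within ±0.5 °C.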

[2] = target: Alkyldihydroxyacetonephosphate synthase, peroxisomal (Homo sapiens) (UniProt O00116); assay: Inhibition of AGPS (unknown origin) using palmitoyl-DHAP as substrate in presence of [1-14C]hexadecanol by radioactivity based enzymatic assay
[3] = test system: PC-3; assay: Modulation of epithelial-mesenchymal transition in human PC3 cells assessed as upregulation of E-cadherin mRNA expression at 50 to 100 uM after 24 hrs by qRT-PCR analysis; type: functional, cell-based
Procedure, shortened: (§1)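 PC-3 and MDA-MB-231 cells in DMEM/10% FBS treated 24 h at 50 and 100 µM, DMSO vehicle as control; E-cadherin, Snail and MMP2 transcripts quantified by RT-PCR; mean of at least four independent experiments.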

[4] = test system: MDA-MB-231; assay: Modulation of epithelial-mesenchymal transition in human MDA-MB-231 cells assessed as upregulation of E-cadherin mRNA expression at 50 to 100 uM after 24 hrs by qRT-PCR analysis; type: functional, cell-based; procedure, shortened: as §1
[5] = test system: PC-3; assay: Modulation of epithelial-mesenchymal transition in human PC3 cells assessed as down regulation of snail mRNA expression at 50 to 100 uM after 24 hrs by qRT-PCR analysis; type: functional, cell-based; procedure, shortened: as §1
[6] = test system: MDA-MB-231; assay: Modulation of epithelial-mesenchymal transition in human MDA-MB-231 cells assessed as down regulation of snail mRNA expression at 50 to 100 uM after 24 hrs by qRT-PCR analysis; type: functional, cell-based; procedure, shortened: as §1
[7] = test system: PC-3; assay: Modulation of epithelial-mesenchymal transition in human PC3 cells assessed as down regulation of MMP2 mRNA expression at 50 to 100 uM after 24 hrs by qRT-PCR analysis; type: functional, cell-based; procedure, shortened: as §1
[8] = test system: MDA-MB-231; assay: Modulation of epithelial-mesenchymal transition in human MDA-MB-231 cells assessed as down regulation of MMP2 mRNA expression at 50 to 100 uM after 24 hrs by qRT-PCR analysis; type: functional, cell-based; procedure, shortened: as §1
[9] = Down regulation of phospholipids in human 231MFP cells at 500 uM after 24 hrs by LC-MS/MS analysis relative to control; type: functional
Procedure, shortened: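 231MFP cells kept serum-free 24 h, then treated 24 h at 500 µM versus DMSO; lipids extracted in chloroform/methanol/PBS (2:1:1) with C12:0 dodecylglycerol and pentadecanoic acid internal standards; reverse-phase C5 LC, ESI triple-quadrupole MS/MS with SRM quantitation; mean ± SD.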

[10] = Antimigratory activity in human 231MFP cells at 500 uM after 6 hrs by transwell assay relative to control; type: functional
Procedure, shortened: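 Transwell chambers coated with collagen; 231MFP cells preincubated with compound or DMSO vehicle before seeding into serum-free migration assay; migration rate read after 6 h versus vehicle control; mean ± SD, n = 3–4 per group.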

[11] = Cytotoxicity against human 231MFP cells assessed as cell survival at 500 uM after 24 hrs by MTS assay relative to control; type: cell-based; settings: read-out: Activity
Procedure, shortened: (§2)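 231MFP cells preincubated with compound (500 µM) or DMSO, then seeded into serum-free survival assay; survival read after 24 and 48 h relative to matched DMSO controls.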

[12] = Cytotoxicity against human 231MFP cells assessed as cell survival at 500 uM after 48 hrs by MTS assay relative to control; type: cell-based; settings: read-out: Activity; procedure, shortened: as §2
[13] = Cytotoxicity against human MeT-5A cells at 100 uM after 24 hrs by MTS assay; type: cell-based
Procedure, shortened: (§3)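 Cells seeded at 20x10^3 per well; compound added 24 h later at 50, 100 or 250 µM; after further 24 h MTS reagent added and absorbance read at 490 nm; PC-3 and MDA-MB-231 in DMEM, MeT5A in M199, each with 10% FBS, 37 °C, 5% CO2; three independent experiments, 8 measurements total, mean ± SEM.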

[14] = Cytotoxicity against human MeT-5A cells at 250 uM after 24 hrs by MTS assay; type: cell-based; procedure, shortened: as §3
[15] = test system: PC-3; assay: Antiproliferative activity against human PC3 cells at 100 uM after 24 hrs by MTS assay; type: functional, cell-based; procedure, shortened: as §3
[16] = test system: MDA-MB-231; assay: Antiproliferative activity against human MDA-MB-231 cells at 100 uM after 24 hrs by MTS assay; type: functional, cell-based; procedure, shortened: as §3
[17] = test system: PC-3; assay: Antiproliferative activity against human PC3 cells at 250 uM after 24 hrs by MTS assay; type: functional, cell-based; procedure, shortened: as §3
[18] = test system: MDA-MB-231; assay: Antiproliferative activity against human MDA-MB-231 cells at 250 uM after 24 hrs by MTS assay; type: functional, cell-based; procedure, shortened: as §3
[19] = test system: MDA-MB-231; assay: Modulation of epithelial-mesenchymal transition in human MDA-MB-231 cells transfected with AGPS-siRNA assessed as upregulation of E-cadherin mRNA expression at 100 uM after 24 hrs by qRT-PCR analysis; type: functional, cell-based
Procedure, shortened: (§4)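 MDA-MB-231 cells transfected with AGPS siRNAs (100 pmol total, RNAiMAX) or scramble; 24 h later given compound at 100 µM final or DMSO without detaching, harvested 24 h after that; AGPS, E-cadherin, Snail and MMP2 transcripts by RT-PCR; mean of five independent experiments.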

[20] = test system: MDA-MB-231; assay: Modulation of epithelial-mesenchymal transition in human MDA-MB-231 cells transfected with AGPS-siRNA assessed as down regulation of snail mRNA expression at 100 uM after 24 hrs by qRT-PCR analysis; type: functional, cell-based; procedure, shortened: as §4
[21] = test system: MDA-MB-231; assay: Modulation of epithelial-mesenchymal transition in human MDA-MB-231 cells transfected with AGPS-siRNA assessed as down regulation of MMP2 mRNA expression at 100 uM after 24 hrs by qRT-PCR analysis; type: functional, cell-based; procedure, shortened: as §4
[22] = Antimigratory activity in human 231MFP cells at 500 uM after 8 hrs by transwell assay relative to control; type: functional
[23] = Reduction in cell survival in human 231MFP cells; type: functional
[24] = Reduction in cell migration rate in human 231MFP cells; type: functional; parameters: scale not given: the % may be the effect or the level left

Which ΔTm [1] does the source give for `C/C(=C\C(=O)NCc1ccc2[nH]c(=O)[nH]c2c1)c1ccccc1F` here?
Its ΔTm is 0 °C.

With `O=C(/C=C/c1ccccc1F)NCc1ccc2[nH]c(=O)[nH]c2c1` as the compound, how does the ΔTm [1] read?
The ΔTm was 0 °C.

For `CC(C(=O)NCc1ccc2[nH]c(=O)[nH]c2c1)c1c(F)cccc1F` (stereo unspecified), which ΔTm [1] is on record?
Its ΔTm is 1 °C.

What about the inhibition [2] of the same compound?
The inhibition was “inactive”.

Which ΔTm [1] does the source give for `CC(CC(=O)NCc1ccc2ncc(=O)[nH]c2c1)c1c(F)cccc1F` (stereo unspecified) here?
The ΔTm was 0 °C.

For `CCC(CC(=O)NCc1ccc2[nH]c(=O)[nH]c2c1)c1ccccc1F` (stereo unspecified), which ΔTm [1] is on record?
The ΔTm was 1 °C.

For `CC(CC(=O)NCc1ccc2[nH]cnc2c1)c1c(F)cccc1F` (stereo unspecified), which ΔTm [1] is on record?
The ΔTm was 0 °C.

What about the inhibition [2] of the same compound?
The inhibition was “inactive”.

And the Activity [3]?
The Activity was “inactive”.

And the Activity [4]?
Its Activity is “inactive”.

And the Activity [5]?
The Activity was “inactive”.

What about the Activity [6] of the same compound?
Its Activity is “inactive”.

And the Activity [7]?
Its Activity is “inactive”.

What about the Activity [8] of the same compound?
The Activity was “inactive”.

For `C[C@H](CC(=O)NCc1ccc2[nH]c(=O)[nH]c2c1)c1c(F)cccc1F`, which ΔTm [1] is on record?
Its ΔTm is 3 °C.

For `CC(CC(=O)NCc1ccc2[nH]c(=O)[nH]c2c1)c1ccccc1Cl` (stereo unspecified), which ΔTm [1] is on record?
Its ΔTm is 3.5 °C.

For `CC(CC(=O)Nc1ccc2[nH]c(=O)[nH]c2c1)c1c(F)cccc1F` (stereo unspecified), which ΔTm [1] is on record?
The ΔTm was 0 °C.

With `COc1ccccc1C(C)CC(=O)NCc1ccc2[nH]c(=O)[nH]c2c1` (stereo unspecified) as the compound, how does the ΔTm [1] read?
The ΔTm was 0 °C.

For `CC(CC(=O)NCc1ccc2[nH]c(=O)[nH]c2c1)c1ccc(F)cc1F` (stereo unspecified), which ΔTm [1] is on record?
The ΔTm was 3.5 °C.

With `CC(CC(=O)NCc1ccc2[nH]c(=O)[nH]c2c1)c1ccccc1Br` (stereo unspecified) as the compound, how does the ΔTm [1] read?
The ΔTm was 3.5 °C.

For `CC(CC(=O)NCc1ccc2[nH]c(=O)[nH]c2c1)c1ccccc1` (stereo unspecified), which ΔTm [1] is on record?
The ΔTm was 1.5 °C.

With `Cc1ccccc1C(C)CC(=O)NCc1ccc2[nH]c(=O)[nH]c2c1` (stereo unspecified) as the compound, how does the ΔTm [1] read?
The ΔTm was 3 °C.

Which results are given for `CC(CC(=O)NCc1ccc2[nH]c(=O)[nH]c2c1)c1c(F)cccc1F` (stereo in doubt; 2i) [listing 1 of 2 here]?
Activity [9]: 50 - 70%; Activity [10]: 78%; viability at 24 h, 500 µM [11]: 44%; viability at 48 h, 500 µM [12]: 57%; Activity [13]: Non-Toxic; Activity [14]: Non-Toxic

Which ΔTm [1] does the source give for `CC(CC(=O)NCc1ccc2[nH]c(=O)[nH]c2c1)c1c(F)cccc1F` (single isomer, unassigned; (+)) here?
Its ΔTm is 6 °C.

With `CC(Cc1ccccc1F)C(=O)NCc1ccc2[nH]c(=O)[nH]c2c1` (stereo unspecified) as the compound, how does the ΔTm [1] read?
The ΔTm was 3 °C.

With `CC(CC(=O)NCc1ccc2[nH]c(=O)[nH]c2c1)c1ccc(F)cc1` (stereo unspecified) as the compound, how does the ΔTm [1] read?
The ΔTm was 4 °C.

For `O=C(CCc1ccccc1F)NCc1ccc2[nH]c(=O)[nH]c2c1`, which ΔTm [1] is on record?
The ΔTm was 0 °C.

For `CC(CC(=O)NCc1ccc2[nH]c(=O)[nH]c2c1)c1c(F)cccc1F` (stereo in doubt; 2i) [listing 2 of 2 here], which ΔTm [1] is on record?
The ΔTm was 5 °C.

And the inhibition [2]?
Its inhibition is “Active”.

And the Activity [15]?
The Activity was “inactive”.

What about the Activity [16] of the same compound?
Its Activity is “inactive”.

And the Activity [17]?
Its Activity is “Active”.

What about the Activity [18] of the same compound?
The Activity was “Active”.

And the Activity [3]?
The Activity was “Active”.

And the Activity [4]?
The Activity was “Active”.

What about the Activity [5] of the same compound?
The Activity was “Active”.

And the Activity [6]?
The Activity was “Active”.

What about the Activity [7] of the same compound?
Its Activity is “Active”.

What about the Activity [8] of the same compound?
Its Activity is “Active”.

What about the Activity [19] of the same compound?
The Activity was “Active”.

And the Activity [20]?
The Activity was “Active”.

And the Activity [21]?
Its Activity is “Active”.

Which ΔTm [1] does the source give for `CC(CC(=O)NCc1ccc2[nH]c(=O)[nH]c2c1)c1cccc(F)c1` (stereo unspecified) here?
The ΔTm was 3 °C.

With `C/C(=C\c1ccccc1F)C(=O)NCc1ccc2[nH]c(=O)[nH]c2c1` as the compound, how does the ΔTm [1] read?
The ΔTm was 2 °C.

Which ΔTm [1] does the source give for `O=C(CC(c1ccccc1)c1ccccc1F)NCc1ccc2[nH]c(=O)[nH]c2c1` (stereo unspecified) here?
Its ΔTm is 0 °C.

And the inhibition [2]?
The inhibition was “inactive”.

With `CC(CC(=O)NCc1ccc2[nH]c(=O)[nH]c2c1)c1ccccc1F` (stereo unspecified) as the compound, how does the ΔTm [1] read?
The ΔTm was 3.5 °C.

And the Activity [22]?
Its Activity is 48%.

What about the Activity [3] of the same compound?
The Activity was “Active”.

And the Activity [4]?
Its Activity is “Active”.

And the Activity [5]?
Its Activity is “Active”.

And the Activity [6]?
The Activity was “Active”.

And the Activity [7]?
The Activity was “Active”.

And the Activity [8]?
Its Activity is “Active”.

And the Activity [23]?
The Activity was 50%.

And the Activity [24]?
Its Activity is 48%.
